Laboratory results from ChEMBL document CHEMBL1136183, “Antitumor agents. Part 226: synthesis and cytotoxicity of 2-phenyl-4-quinolone acetic acids and their esters” (Bioorg Med Chem Lett, 2003).
Converted amounts (≈) assume the structure as drawn. The source made the active and inactive calls. No cut-off for these calls is given here.

Assays:
KB [1] = assay: In vitro cytotoxicity evaluated against human epidermoid nasopharynx carcinoma (KB cell line); format: functional; conditions: read-out: ED50 (the source's name)
Outline: (§1)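 SRB assay on human tumour cell lines. Absorbance read at 562 nm and compared with untreated cells. ED50 is the concentration giving a 50% reduction in absorbance.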

MCF7 [2] = assay: In vitro cytotoxicity evaluated against human breast cancer (MCF-7 cell line); format: functional; conditions: read-out: ED50 (the source's name); outline: as §1
A549 [3] = assay: In vitro cytotoxicity evaluated against human lung cancer (A549 cell line); format: functional; conditions: read-out: ED50 (the source's name); outline: as §1
Tubulin alpha chain = Tubulin alpha chain (Sus scrofa, UniProt P02550); assay: Inhibitory concentration required against tubulin polymerization determined using tubulin assay; format: functional
Outline: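 Tubulin polymerization assay. IC50 is the concentration that inhibits extent of assembly by 50% after 20 min at 26 °C. At least two independent experiments per compound.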

1A9 [4] = assay: In vitro cytotoxicity evaluated against human ovarian cancer (1A9 cell line); format: functional; conditions: read-out: ED50 (the source's name); outline: as §1
SK-MEL-2 [5] = assay: In vitro cytotoxicity evaluated against human melanoma cancer (SKMEL-2 cell line); format: functional; conditions: read-out: ED50 (the source's name); outline: as §1
U-87 MG [6] = assay: In vitro cytotoxicity evaluated against human glioblastoma carcinoma (U87-MG cell line); format: functional, U-87MG ATCC; conditions: read-out: ED50 (the source's name); outline: as §1
HOS [7] = assay: In vitro cytotoxicity evaluated against human bone carcinoma (HOS cell line); format: functional; conditions: read-out: ED50 (the source's name); outline: as §1
U-87 MG [8] = assay: In vitro cytotoxicity evaluated against human glioblastoma carcinoma (U87-MG cell line); NA is not active; format: functional, cell-based; conditions: U-87MG ATCC; outline: as §1
SK-MEL-2 [9] = assay: In vitro percent inhibition evaluated against human melanoma cancer (SKMEL-2 cell line) at >20 ug/mL; format: functional
Outline: (§2)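 Same SRB cytotoxicity assay, absorbance at 562 nm versus untreated cells. Value is the percentage inhibition at the concentration tested.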

A549 [10] = assay: In vitro percent inhibition evaluated against human lung cancer (A549 cell line) at >20 ug/mL; format: functional; outline: as §2
1A9 [11] = assay: In vitro cytotoxicity evaluated against human ovarian cancer (1A9 cell line); NA is not active; format: functional, cell-based; outline: as §1
MCF7 [12] = assay: In vitro percent inhibition evaluated against human breast cancer (MCF-7 cell line) at >20 ug/mL; format: functional; outline: as §2
KB [13] = assay: In vitro cytotoxicity evaluated against human epidermoid nasopharynx carcinoma (KB cell line); NA is not active; format: functional, cell-based; outline: as §1
HOS [14] = assay: In vitro cytotoxicity evaluated against human bone carcinoma (HOS cell line); NA is not active; format: functional, cell-based; outline: as §1
U-87 MG [15] = assay: In vitro percent inhibition evaluated against human glioblastoma carcinoma (U87-MG cell line) at >20 ug/mL; format: functional, U-87MG ATCC; outline: as §2
1A9 [16] = assay: In vitro percent inhibition evaluated against human ovarian cancer (1A9 cell line) at >20 ug/mL; format: functional; outline: as §2
HOS [17] = assay: In vitro percent inhibition evaluated against human bone carcinoma (HOS cell line) at >20 ug/mL; format: functional; outline: as §2
KB [18] = assay: In vitro percent inhibition evaluated against human epidermoid nasopharynx carcinoma (KB cell line) at >20 ug/mL; format: functional; outline: as §2
A549 [19] = assay: In vitro cytotoxicity evaluated against human lung cancer (A549 cell line); NA is not active; format: functional, cell-based; outline: as §1

Chain of Tubulin alpha chain (P02550 whole entry, looked up): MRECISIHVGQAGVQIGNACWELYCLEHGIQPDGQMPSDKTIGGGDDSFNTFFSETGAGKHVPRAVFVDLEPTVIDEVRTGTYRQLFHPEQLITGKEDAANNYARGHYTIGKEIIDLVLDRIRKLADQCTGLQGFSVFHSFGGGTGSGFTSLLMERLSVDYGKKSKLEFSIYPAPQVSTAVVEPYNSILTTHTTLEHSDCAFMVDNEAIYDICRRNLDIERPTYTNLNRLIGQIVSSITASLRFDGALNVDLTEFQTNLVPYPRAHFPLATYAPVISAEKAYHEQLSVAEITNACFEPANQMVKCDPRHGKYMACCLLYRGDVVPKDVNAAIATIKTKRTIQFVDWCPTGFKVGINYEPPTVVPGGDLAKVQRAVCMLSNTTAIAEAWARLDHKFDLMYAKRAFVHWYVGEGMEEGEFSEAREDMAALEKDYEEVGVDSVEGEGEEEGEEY

**Q.** With O=C(O)Cc1cccc2c(O)cc(-c3ccccc3)nc12 as the molecule, how does the EC50 (KB [1]) read?
**A.** 0.04 µg/mL (≈ 0.143 µM)

**Q.** And the EC50 (MCF7 [2])?
**A.** 0.44 µg/mL (≈ 1.58 µM)

**Q.** And the EC50 (A549 [3])?
**A.** 0.11 µg/mL (≈ 0.394 µM)

**Q.** What about the IC50 (Tubulin alpha chain) of the same molecule?
**A.** > 40 µM

**Q.** And the EC50 (1A9 [4])?
**A.** 0.04 µg/mL (≈ 0.143 µM)

**Q.** What about the EC50 (SK-MEL-2 [5]) of the same molecule?
**A.** 0.06 µg/mL (≈ 0.215 µM)

**Q.** And the EC50 (U-87 MG [6])?
**A.** 0.12 µg/mL (≈ 0.43 µM)

**Q.** What about the EC50 (HOS [7]) of the same molecule?
**A.** 0.07 µg/mL (≈ 0.251 µM)

**Q.** How did the ED50 (U-87 MG [8]) turn out when O=C(O)Cc1cccc2nc(-c3ccccc3F)cc(O)c12 was run?
**A.** inactive

**Q.** What about the Inhibition (SK-MEL-2 [9]) of the same molecule?
**A.** 9%

**Q.** What about the Inhibition (A549 [10]) of the same molecule?
**A.** 8%

**Q.** What about the EC50 (MCF7 [2]) of the same molecule?
**A.** > 20 µg/mL

**Q.** What about the EC50 (A549 [3]) of the same molecule?
**A.** > 20 µg/mL

**Q.** What about the IC50 (Tubulin alpha chain) of the same molecule?
**A.** > 40 µM

**Q.** What about the EC50 (SK-MEL-2 [5]) of the same molecule?
**A.** > 20 µg/mL

**Q.** And the ED50 (1A9 [11])?
**A.** inactive

**Q.** What about the Inhibition (MCF7 [12]) of the same molecule?
**A.** 7%

**Q.** What about the ED50 (KB [13]) of the same molecule?
**A.** inactive

**Q.** What about the ED50 (HOS [14]) of the same molecule?
**A.** inactive

**Q.** How did the EC50 (KB [1]) turn out when O=C(O)Cc1cccc2c(O)cc(-c3ccccc3F)nc12 was run?
**A.** 0.03 µg/mL (≈ 0.101 µM)

**Q.** What about the EC50 (MCF7 [2]) of the same molecule?
**A.** 0.12 µg/mL (≈ 0.404 µM)

**Q.** And the EC50 (A549 [3])?
**A.** 0.06 µg/mL (≈ 0.202 µM)

**Q.** What about the IC50 (Tubulin alpha chain) of the same molecule?
**A.** > 40 µM

**Q.** And the EC50 (1A9 [4])?
**A.** 0.02 µg/mL (≈ 0.0673 µM)

**Q.** And the EC50 (SK-MEL-2 [5])?
**A.** 0.05 µg/mL (≈ 0.168 µM)

**Q.** What about the EC50 (U-87 MG [6]) of the same molecule?
**A.** 0.07 µg/mL (≈ 0.235 µM)

**Q.** And the EC50 (HOS [7])?
**A.** 0.04 µg/mL (≈ 0.135 µM)

**Q.** Which results are given for O=C(O)Cc1ccc2nc(-c3ccccc3F)cc(O)c2c1?
**A.** Inhibition (U-87 MG [15]): 9%; Inhibition (SK-MEL-2 [9]): 17%; Inhibition (1A9 [16]): 37%; Inhibition (HOS [17]): 15%; Inhibition (A549 [10]): 24%; EC50 (KB [1]): > 20 µg/mL; EC50 (MCF7 [2]): > 20 µg/mL; EC50 (A549 [3]): > 20 µg/mL; IC50 (Tubulin alpha chain): 5.2 µM; EC50 (1A9 [4]): > 20 µg/mL; EC50 (SK-MEL-2 [5]): > 20 µg/mL; Inhibition (MCF7 [12]): 16%; EC50 (U-87 MG [6]): > 20 µg/mL; EC50 (HOS [7]): > 20 µg/mL; Inhibition (KB [18]): 36%

**Q.** Which ED50 (U-87 MG [8]) does the source give for COC(=O)Cc1cccc2c(O)cc(-c3ccccc3F)nc12 here?
**A.** inactive

**Q.** What about the Inhibition (SK-MEL-2 [9]) of the same molecule?
**A.** 11%

**Q.** And the Inhibition (HOS [17])?
**A.** 18%

**Q.** And the Inhibition (A549 [10])?
**A.** 22%

**Q.** And the EC50 (KB [1])?
**A.** > 10 µg/mL

**Q.** And the EC50 (MCF7 [2])?
**A.** > 10 µg/mL

**Q.** And the EC50 (A549 [3])?
**A.** > 10 µg/mL

**Q.** What about the IC50 (Tubulin alpha chain) of the same molecule?
**A.** 5.5 µM

**Q.** What about the EC50 (1A9 [4]) of the same molecule?
**A.** 7.5 µg/mL (≈ 24.1 µM)

**Q.** And the EC50 (SK-MEL-2 [5])?
**A.** > 10 µg/mL

**Q.** What about the Inhibition (MCF7 [12]) of the same molecule?
**A.** 14%

**Q.** What about the EC50 (HOS [7]) of the same molecule?
**A.** > 10 µg/mL

**Q.** What about the Inhibition (KB [18]) of the same molecule?
**A.** 29%

**Q.** With O=C(O)Cc1ccc2c(O)cc(-c3ccccc3F)nc2c1 as the molecule, how does the ED50 (U-87 MG [8]) read?
**A.** inactive

**Q.** And the Inhibition (SK-MEL-2 [9])?
**A.** 14%

**Q.** What about the Inhibition (1A9 [16]) of the same molecule?
**A.** 15%

**Q.** What about the Inhibition (A549 [10]) of the same molecule?
**A.** 21%

**Q.** And the EC50 (KB [1])?
**A.** > 20 µg/mL

**Q.** And the EC50 (MCF7 [2])?
**A.** > 20 µg/mL

**Q.** And the EC50 (A549 [3])?
**A.** > 20 µg/mL

**Q.** What about the IC50 (Tubulin alpha chain) of the same molecule?
**A.** 10 µM

**Q.** What about the EC50 (1A9 [4]) of the same molecule?
**A.** > 20 µg/mL

**Q.** And the EC50 (SK-MEL-2 [5])?
**A.** > 20 µg/mL

**Q.** What about the Inhibition (MCF7 [12]) of the same molecule?
**A.** 13%

**Q.** And the Inhibition (KB [18])?
**A.** 8%

**Q.** And the ED50 (HOS [14])?
**A.** inactive

**Q.** Which ED50 (U-87 MG [8]) does the source give for COC(=O)Cc1cccc2c(O)cc(-c3ccccc3)nc12 here?
**A.** inactive

**Q.** What about the Inhibition (SK-MEL-2 [9]) of the same molecule?
**A.** 12%

**Q.** What about the Inhibition (1A9 [16]) of the same molecule?
**A.** 30%

**Q.** What about the Inhibition (HOS [17]) of the same molecule?
**A.** 7%

**Q.** What about the EC50 (KB [1]) of the same molecule?
**A.** > 20 µg/mL

**Q.** And the EC50 (MCF7 [2])?
**A.** > 20 µg/mL

**Q.** And the ED50 (A549 [19])?
**A.** inactive

**Q.** And the IC50 (Tubulin alpha chain)?
**A.** 30 µM

**Q.** What about the EC50 (1A9 [4]) of the same molecule?
**A.** > 20 µg/mL

**Q.** And the EC50 (SK-MEL-2 [5])?
**A.** > 20 µg/mL

**Q.** What about the Inhibition (MCF7 [12]) of the same molecule?
**A.** 15%

**Q.** And the EC50 (HOS [7])?
**A.** > 20 µg/mL

**Q.** And the Inhibition (KB [18])?
**A.** 8%
